Experimental data as given in ChEMBL document CHEMBL1777725, “New class of potent antitumor acylhydrazone derivatives containing furan” (Eur J Med Chem, 2010).

Key:
[1] = tested on: HL-60; assay: Growth inhibition of human HL60 cells at 10 uM after 48 hrs by MTT assay; type: functional; conditions: HL-60, 48 h, read-out: GI
Method in brief: (§1)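 Exponentially growing cells at 1–2.5 ×10⁴ cells/mL, in humidified 5% CO₂, were seeded into 96-well plates. After 24 h, medium containing compound at various concentrations was added, and cells were incubated 48 h. Controls received RPMI-1640 medium only. Viable cell number was read by MTT at 570 nm for HL-60, and by SRB at 540 nm for Bel-7402, BGC-823 and KB.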

[2] = tested on: KB; assay: Growth inhibition of human KB cells at 10 uM after 48 hrs by SRB assay; type: functional; conditions: read-out: GI; method in brief: as §1
[3] = tested on: BGC-823; assay: Growth inhibition of human BGC823 cells at 10 uM after 48 hrs by SRB assay; type: functional; conditions: BGC-823, 48 h, read-out: GI; method in brief: as §1
[4] = tested on: Bel-7402; assay: Growth inhibition of human Bel7402 cells at 10 uM after 48 hrs by SRB assay; type: functional; conditions: Bel-7402, 48 h, read-out: GI; method in brief: as §1
[5] = tested on: Bel-7402; assay: Antitumor activity against human Bel7402 cells after 48 hrs by SRB assay; type: functional, cell-based; conditions: Bel-7402, 48 h; method in brief: as §1
[6] = tested on: BGC-823; assay: Antitumor activity against human BGC823 cells after 48 hrs by SRB assay; type: functional, cell-based; conditions: BGC-823, 48 h; method in brief: as §1
[7] = tested on: KB; assay: Antitumor activity against human KB cells after 48 hrs by SRB assay; type: functional, cell-based; method in brief: as §1

IC50 [5]	IC50 [6]	IC50 [7]	SMILES	inhibition of growth at 10 µM [1]	inhibition of growth at 10 µM [2]	inhibition of growth at 10 µM [3]	inhibition of growth at 10 µM [4]
–	–	–	O=C(N/N=C/c1ccc(O)cc1)c1ccc(-c2ccc(F)cc2)o1	1.07%	11%	46.3%	10.6%
5 µM	4.8 µM	5.8 µM	COc1cccc2c1C(=O)c1c(O)c3c(c(O)c1C2=O)C[C@@](O)(C(=O)CO)C[C@@H]3O[C@H]1C[C@H](N)[C@H](O)[C@H](C)O1 [DOXORUBICIN]	–	–	–	–
–	–	–	O=C(N/N=C/c1ccc(-c2cccc(F)c2)o1)c1ccc(Br)cc1	25.9%	26%	46.7%	28.2%
15.2 µM	9.5 µM	39 µM	O=C(N/N=C/c1ccc(-c2ccc(F)cc2)o1)c1ccccc1O	-2.08%	84.6%	71.5%	81.6%
–	–	–	Cc1cccc(C(=O)N/N=C/c2ccc(-c3ccccc3[N+](=O)[O-])o2)c1	6.25%	5.9%	36.1%	5.67%
–	–	–	O=C(N/N=C/c1ccc(Cl)cc1)c1ccc(-c2ccccc2F)o1	6.49%	11.3%	32.6%	16.9%
–	–	–	O=C(N/N=C/c1ccc(-c2ccc(Cl)cc2)o1)c1ccccc1	15.1%	3.2%	19.4%	-7.17%
–	–	–	O=C(N/N=C/c1ccccc1Cl)c1ccc(-c2ccc(F)cc2)o1	-3.22%	19.3%	32%	4.81%
19.3 µM	46.6 µM	55.3 µM	O=C(N/N=C/c1ccc(-c2ccc(F)cc2F)o1)c1ccccc1O	-9.5%	61.8%	68.4%	63.4%
8.3 µM	9.6 µM	> 40 µM	O=C(N/N=C/c1ccccc1O)c1ccc(-c2ccc(F)cc2F)o1	43.1%	75.2%	79.1%	91.8%
–	–	–	O=C(N/N=C/c1cccc(Br)c1)c1ccc(-c2ccccc2F)o1	27.6%	26.5%	43.6%	12.5%
–	–	–	Cc1cccc(/C=N/NC(=O)c2ccc(-c3ccccc3[N+](=O)[O-])o2)c1	9.54%	10.3%	31.4%	6.66%
–	–	–	O=C(N/N=C/c1ccccc1)c1ccc(-c2ccc(Cl)cc2)o1	25.8%	17%	33.7%	2.28%
24.6 µM	81.6 µM	> 40 µM	COc1ccccc1/C=N/NC(=O)c1ccc(-c2ccc(F)cc2F)o1	27.4%	59.5%	66.8%	53.1%
50.3 µM	180 µM	> 40 µM	O=C(N/N=C/c1ccccc1O)c1ccc(-c2ccc(F)cc2)o1	13.1%	53.9%	74%	40%
–	–	–	O=C(N/N=C/c1ccc(-c2ccccc2F)o1)c1ccc(Cl)cc1	6.13%	4.62%	31.5%	2.96%
–	–	–	COc1ccccc1C(=O)N/N=C/c1ccc(-c2ccc(F)cc2F)o1	7.77%	10.1%	35.9%	1.69%
